Sampled rows, rich in hits. Any-hit rate of the full collection: about 1.1%.
miR-122 sensor: blocks miR-122 activity in Huh7 sensor cells; Huh7 miR-122 Renilla luciferase sensor, 48 h; neutral wells = 0, positive control = 100; activation (reporter increase), % at 12.5 µM; hit rate 0.3% among 340,000;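 active = mean replicate activation score at least 90 and every replicate individually at or above 90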;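 also: higher luciferase means less miR-122 activity so hits act as miR-122 inhibitors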
C-LANA FP: inhibitors of KSHV LANA C-terminal domain DNA binding. MBP-C-LANA/FAM-LBS DNA binding, fluorescence polarization. inhibition, % at 9 µM. hit rate 0.078% among 340,000. AID 504423;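 active = highest replicate inhibition at or above 60% at 9 µM, even if other replicates fall short; inactive = all replicates below 60% inhibition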;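 also: 0% = neutral control wells and 100% = 4 µM acridine orange control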
Keap1 Nrf2 FP: Keap1-Nrf2 (human) interaction inhibition | Q14145 | Keap1 Kelch-Nrf2 peptide fluorescence polarization, 1536-well | inhibition, % at 9.4 µM | hit rate 0.15% among 340,000 | AID 504523; in the data active = inhibition above about 12%;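 also: human Keap1 Kelch domain with fluorescein labeled Nrf2 9mer peptide probe; 0% = neutral control wells and 100% = peptide positive control; higher means more block of Keap1 binding to Nrf2 peptide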
Target sequence (Q14145 whole entry, looked up, the tested form may be a part): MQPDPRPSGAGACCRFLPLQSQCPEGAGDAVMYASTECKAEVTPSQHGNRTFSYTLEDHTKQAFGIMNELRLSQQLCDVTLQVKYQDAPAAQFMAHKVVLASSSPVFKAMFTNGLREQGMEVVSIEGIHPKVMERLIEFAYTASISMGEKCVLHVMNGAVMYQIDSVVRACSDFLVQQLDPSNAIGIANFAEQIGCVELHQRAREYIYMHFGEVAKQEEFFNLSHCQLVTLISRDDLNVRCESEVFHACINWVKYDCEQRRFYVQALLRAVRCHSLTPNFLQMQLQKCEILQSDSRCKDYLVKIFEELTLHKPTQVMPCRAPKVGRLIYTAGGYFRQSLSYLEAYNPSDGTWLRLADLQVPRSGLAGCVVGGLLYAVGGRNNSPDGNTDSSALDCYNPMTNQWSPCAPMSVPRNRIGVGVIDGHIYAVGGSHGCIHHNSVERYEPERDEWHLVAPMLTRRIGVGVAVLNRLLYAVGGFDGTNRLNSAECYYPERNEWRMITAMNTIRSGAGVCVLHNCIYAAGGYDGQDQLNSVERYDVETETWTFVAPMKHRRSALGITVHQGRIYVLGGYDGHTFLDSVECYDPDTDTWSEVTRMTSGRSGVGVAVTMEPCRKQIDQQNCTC
CAL PDZ FP-1: human CAL PDZ-peptide interaction inhibition; Q9HD26; purified CAL PDZ, TMR-peptide fluorescence polarization, 1 h; inhibition, % at 20 µM; hit rate 0.02% among 330,000; AID 504414;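 active = highest replicate inhibition of at least 40%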;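 also: plate controls were DMSO neutral control wells for no effect and unlabeled competitor peptide control wells for full effect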
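Material – purified CerCALP PDZ construct · Detection – FP readout, S and P plane fluorescence · Measure – percent inhibition from loss of millipolarization · Controls – unlabelled peptide for full inhibition, DMSO wells as neutral · Probe or stimulus – TMR-labelled reporter peptide T*-PRC34 bound in PDZ groove · Times – 1 h at RT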
CAL PDZ FP-2: blocks peptide binding to the human CAL PDZ domain. inhibition, % at 24.9 µM. AID 602252. purified CAL PDZ, TMR-peptide fluorescence polarization, 1 h. hit rate 0.92% among 300,000;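 active = mean inhibition of at least 30% with at least half of replicates also reaching 30%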;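 also: 0% = DMSO neutral control and 100% = excess unlabeled competitor peptide PRC23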
miR-27b qPCR: alters miR-27b levels in Huh7 cells, selectivity for miR-122 inhibitors. shares compounds with miR-122 sensor. Huh7 miR-27b levels, qRT-PCR, 48 h. relative miR-27b level (unnormalised ratio), ratio at 35 µM. 35 tested, under 10 active;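 active = compounds lowering miR-27b whose fitted half-maximal dose is at most twice their top tested dose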
The depositor's hits bear a star; / = no result given; [ ] = dose if it differs, or a comment.

SMILES	miR-122 sensor	C-LANA FP	Keap1 Nrf2 FP	CAL PDZ FP-1	CAL PDZ FP-2	miR-27b qPCR
Cc1ccc(C)c(S(=O)(=O)Nc2ccc3cn[nH]c3c2)c1	153*	-4	0	1	-5	1.3
Cc1cc(Cl)c(Cl)cc1S(=O)(=O)NCCCn1ccnc1	132*	0	-3	33	7	0.87
O=C(Nc1ccc(N2CCOCC2)c(S(=O)(=O)Nc2cc(Cl)ccc2Cl)c1)c1cccnc1	325*	-3	0	0	-7	0.99
CCC(=O)N1C[C@H](O)COC[C@@H]2O[C@H](CC(=O)N3CCCCC3)CC[C@H]21	0[16.7 µM]	/	/	/	/	/
COc1ccc(C)cc1NS(=O)(=O)c1ccc2c(c1)N(C)CCO2	149*	-1	2	-2	-2	1.2
COc1cccc(C(=O)N2C[C@H]3[C@@H](c4ccccc42)[C@@H](CO)N3Cc2cccnc2)c1	0[16.7 µM]	/	/	/	/	/
CCC(=NNS(=O)(=O)c1ccc(C)cc1)c1ccccc1	-1	/	/	/	/	/
CCOc1ccccc1N1CCN(C(=O)c2cccc(-c3ccc(O)cc3)c2)CC1	156*	1	4	-3	0	0.84
O=C(NNC(=O)c1cccs1)c1ccc(Cl)cc1	/	-3	-1	-1	-2	/
C/C(=N\Nc1ccc(C(F)(F)F)cn1)c1ccc(S(=O)(=O)NCc2ccco2)cc1	-12	-1	-3	-3	-2	/
Cc1nn(-c2ccccc2)nc1CNC(=O)C(C)Cc1ccccc1 (configuration not stated)	0	1	6	-1	0	/
O=C(Cc1ccccc1)N1C[C@@H]2[C@H](c3ccccc31)[C@H](CO)N2C(=O)C1CC1	-10[16.7 µM]	/	/	/	/	/
Cc1ccc(S(=O)(=O)Nc2ccc3c4c(cccc24)CC3)c(C)c1	198*	-1	-1	-1	-6	0.65
CCOc1ccc(C)cc1S(=O)(=O)NC1CCCCC1	283*	3	-3	-1	-5	0.52
CC(C)NC(=O)N(C)C[C@@H]1Oc2cc(C#Cc3ccc(F)cc3)ccc2S(=O)(=O)N([C@@H](C)CO)C[C@@H]1C	3[16.7 µM]	/	/	/	/	/
Nc1c(S(=O)(=O)c2cccs2)c2nc3ccccc3nc2n1Cc1ccccc1	321*	0	-1	-1	/	0.43
Cc1cc(C)c(C)c(S(=O)(=O)NC2CCCCC2)c1C	93*	-1	-4	-1	/	0.68
Cc1cc(C(C)(C)C)cc(S(=O)(=O)NCCO)c1C	93*	-1	-5	-2	-6	0.94
Cc1cccc(NS(=O)(=O)c2cc3c(cc2C)NC(=O)CO3)c1	107*	2	2	-1	/	0.69
COc1cc(C)c(C(C)C)cc1S(=O)(=O)n1cnc(C)c1	152*	-2	0	-1	/	0.91
CN1C(=O)c2cccc3c(S(=O)(=O)NCCc4ccccc4)ccc1c23	117*	0	-1	-1	/	0.64
O=S(=O)(N[C@H]1CC[C@H](CCn2cc(C3CC3)nn2)O[C@H]1CO)c1ccc(F)cc1	-5[16.7 µM]	/	/	/	/	/
O=C(C[C@@H]1CC[C@@H]2[C@H](COC[C@H](O)CN2C(=O)c2ccc3c(c2)OCO3)O1)NCCN1CCCCC1	3[16.7 µM]	/	/	/	/	/
O=C(NC(=S)Nc1ccccc1[N+](=O)[O-])c1ccccc1Cl	-1	0	-3	-2	5	/
O=C(NCC1(c2ccccc2)CCCC1)C(=O)NCC1(c2ccccc2)CCCC1	7	0	-2	0	-5	/
Cc1cc(C(=O)Nc2cccc3c2O[C@H](CN(C)CC2CCCCC2)[C@@H](C)CN([C@@H](C)CO)C3=O)n(C)n1	67[16.7 µM]	/	/	/	/	/

Bioassay records deposited in PubChem by Broad Institute.
